Compound activity deposited in PubChem by several laboratories.
Hits are enriched below; roughly 2.2% of the tested compounds scored in any of these assays.
MEX-5 binding = C. elegans MEX-5 TCR-2 RNA binding activity. Q9XUB2. MEX-5/FITC-TCR2 RNA binding, fluorescence polarization; stronger effect = lower value. activity score (negative = inhibition of binding), % at 10 µM. 300,000 compounds, 0.38% hits;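 active means inhibition past about -25% in most replicates, and total fluorescence under double the plate's negative control median, limit read from the data; inconclusive means replicates evenly split on the limit, or fluorescence at least double controls; inactive means too little inhibition in most replicates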;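 further: 0% = DMSO and -100% = 5 µM competing unlabeled TCR2 RNA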
Target sequence (Q9XUB2 whole entry, looked up): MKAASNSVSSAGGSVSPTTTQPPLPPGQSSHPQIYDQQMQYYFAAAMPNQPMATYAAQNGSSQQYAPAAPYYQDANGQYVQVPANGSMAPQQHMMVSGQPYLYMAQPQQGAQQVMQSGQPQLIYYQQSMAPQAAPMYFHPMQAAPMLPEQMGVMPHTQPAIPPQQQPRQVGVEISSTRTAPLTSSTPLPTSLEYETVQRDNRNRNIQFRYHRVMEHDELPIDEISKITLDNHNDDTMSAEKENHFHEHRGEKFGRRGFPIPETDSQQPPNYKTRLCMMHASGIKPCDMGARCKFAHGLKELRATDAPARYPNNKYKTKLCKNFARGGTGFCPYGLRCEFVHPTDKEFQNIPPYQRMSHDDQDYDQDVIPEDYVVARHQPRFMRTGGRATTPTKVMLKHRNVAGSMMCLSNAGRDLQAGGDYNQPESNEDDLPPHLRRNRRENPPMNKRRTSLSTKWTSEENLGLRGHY
VIM-2 inh = inhibitors of Pseudomonas aeruginosa VIM-2 metallo-beta-lactamase; purified VIM-2, nitrocefin hydrolysis, epi-absorbance fluorescence; inhibition, % at 5.6 µM; 290,000 compounds, 0.89% hits; AID 1527;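 active means inhibition above the mean of all tested compounds plus 3 SD, cutoff set per screening run, cut at about 7.5% in these data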;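 further: red hydrolysis product quenches plate fluorescence so inhibitors raise well fluorescence; 0% = enzyme with DMSO and 100% = DMSO without enzyme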
GLD-1 RNA inh = GLD-1-TGE RNA interaction inhibition (C. elegans). Q17339. purified GLD-1 + fluorescein TGE RNA, fluorescence polarization. inhibition, % at 5.96 µM. 320,000 compounds, 0.44% hits. AID 2280;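 active means percent inhibition above a per-plate cutoff, the plate mean of test compounds plus 3 SD, cut at about 30% in these data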;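 further: 0% = DMSO wells with GLD-1 and probe and 100% = wells lacking GLD-1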
IMP-1 inh = inhibitors of Pseudomonas aeruginosa IMP-1 metallo-beta-lactamase; purified IMP-1, nitrocefin hydrolysis, epi-absorbance fluorescence; inhibition, % at 5.6 µM; 290,000 compounds, 0.45% hits; AID 1556;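 active means inhibition above the mean plus 3 SD of all compounds in the same screening run, cut at about 4.5% in these data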;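 further: 0% = IMP-1 with DMSO and 100% = DMSO wells lacking enzyme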
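System – purified recombinant IMP-1 beta-lactamase · Input – IMP-1 dispensed at 0.2 nM · Timing – 15 min preincubation plus 25 min reaction at 25 °C · Signal – Epi-absorbance fluorescence, 480 nm excitation, 530 nm emission · Measure – percent IMP-1 inhibition derived from blank-referenced optical density · Controls – Enzyme-plus-DMSO low control, enzyme-free DMSO high control · Replication – singlicate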
Bcl-xL primary = blocks human Bcl-xL binding to Bim BH3 peptide. AID 2129. GST-Bcl-xL / FITC-Bim BH3 peptide fluorescence polarization. 320,000 compounds, 0.7% hits. inhibition, % at 10.9 µM. Q07817;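 active means inhibition above the mean of all tested compounds plus 3 SD, cutoff set per campaign, cut at about 30% in these data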;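 further: 0% = DMSO wells and 100% = unlabeled Bim-BH3 peptide competitor; inhibitors lower millipolarization by displacing the labeled peptide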
Target sequence (Q07817 whole entry, looked up): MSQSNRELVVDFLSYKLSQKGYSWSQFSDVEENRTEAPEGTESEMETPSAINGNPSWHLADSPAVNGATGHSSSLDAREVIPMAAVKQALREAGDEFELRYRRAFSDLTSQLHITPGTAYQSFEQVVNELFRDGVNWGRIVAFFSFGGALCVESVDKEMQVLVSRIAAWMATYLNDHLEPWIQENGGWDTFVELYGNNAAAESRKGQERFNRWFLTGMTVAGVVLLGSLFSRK
EBV gp42 inh = blocks Epstein-Barr virus glycoprotein 42 binding; Fluorescence polarization binding assay, mP read-out; inhibition, % (tested at 21.74 µM); 220,000 compounds, 0.42% hits; AID 1085; in the data active means inhibition above about 50%
Starred values were filed as active, the others as inactive; ? = inconclusive; · = no result shown; + = active, no number.

SMILES	MEX-5 binding	VIM-2 inh	GLD-1 RNA inh	IMP-1 inh	Bcl-xL primary	EBV gp42 inh
Cc1ccc(CNC(=O)CC(C)S(=O)(=O)c2ccc3c(c2)NC(=O)CS3)o1 (stereo not drawn)	-17.4	1.4	45.6*	-2.8	84.6*	·
N=c1c(S(=O)(=O)c2ccc(Cl)cc2)cc2c(=O)n3ccccc3nc2n1C1CCCCC1	-45.8*	-0.3	-1.3	-3.5	-1.6	·
CSc1nnc(N2C(=O)C(O)=C(C(=O)c3ccc(C)o3)C2c2ccc(C)cc2)s1 (stereo not drawn)	·	-0.3	24.9	0.7	30.0	·
CCOC(=O)c1ccccc1Nc1cc(C)nc2nc(C)nn12	0.8	9.5*	2.3	-1.9	1.0	-15.6
O=C1CC2(CCN(C(=O)c3cccc(Br)c3)CC2)Oc2ccccc21	1.0	·	-0.5	·	-2.6	·
Cc1cc(C)c(C#N)c(N2CCN(CCOc3ccc(Cl)cc3)CC2)n1	-4.1	0.9	5.5	0.2	11.4	11.7
O=C(O)CSc1cc(NS(=O)(=O)c2ccc(Cl)cc2)c2ccccc2c1O	0.4	1.8	-2.6	1.8	22.3	·
COC(CNC(=O)c1ccc2c3c(onc13)-c1ccccc1C2=O)OC	?	1.5	+	-4.9	+	189.9*
CN1CCN(C(=O)CCN2C(=O)/C(=C/c3cccc(Br)c3)SC2=S)CC1	0.1	1.0	7.1	5.5*	5.9	·
COC(=O)c1ccsc1NC(=O)c1ccco1	6.7	6.4	3.7	-1.6	6.2	·
Nc1nc(NCCO)nc(N2CCCCCC2)c1[N+](=O)[O-]	2.5	-0.5	7.3	-1.7	-2.3	·
COc1cc(NC(C)C(=O)N2CC(C)OC(C)C2)cc(OC)c1 (stereo not drawn)	-1.7	-0.5	-23.1	-3.4	72.5*	4.2
Cc1ccc2c(c1)c(=O)c1c3n2CCN(C(=O)CCl)C3CC1 (stereo not drawn)	-8.2	-1.3	14.1	-1.8	48.5*	-4.0
CCOC(=O)c1c(C)[nH]c(C2=NNC(=Nc3ccc(OCC)cc3)SC2)c1C	·	-1.7	17.1	-1.9	76.7*	9.6
COc1ccc(NC(=O)NNC(=O)c2ccc(-c3ccccc3)cc2)cc1	-0.8	-0.9	0.0	4.9*	2.7	·
CCCN(CCC)S(=O)(=O)c1ccc(C(=O)OCCN2C(=O)c3cccc4c(N5CCOCC5)ccc(c34)C2=O)cc1	?	-0.1	-11.7	-1.7	4.1	134.7*
Cc1cccc(S(=O)(=O)Nc2cc(Cl)ccc2N2CCOCC2)c1	·	·	4.8	·	·	·
COc1cc(/C=C/c2nc3ccccc3s2)cc(OC)c1O	11.1	0.3	-51.5	-1.9	9.1	-7.7
Cc1ccccc1S(=O)(=O)Cc1ccc(C(=O)NC2CCCCC2)o1	-0.2	-2.7	-1.8	-3.5	4.3	·
CCCOc1ccccc1-c1nc2c([nH]1)c(=O)[nH]c(=O)n2C	-8.8	0.5	14.7	-2.6	34.7*	21.7
CCCCNC(=O)CS(=O)Cc1nc(-c2cccs2)oc1C (stereo not drawn)	-1.0	-1.1	1.3	6.1*	1.0	-12.1
CC(C)(C)Cc1nnc(NS(=O)(=O)Cc2ccccc2)s1	1.0	9.0*	-0.2	-3.7	2.7	-13.1
CC(C)N(C(=O)[C@H]1CC(CC(=O)NC(C)(C)C)C(=O)N2CCc3c([nH]c4ccccc34)[C@]12C)C(C)C (stereo partly drawn)	·	·	-0.9	·	·	·
CCC(C)N(C(=O)Cn1nnc(-c2ccc(Cl)cc2)n1)C1CCS(=O)(=O)C1 (stereo not drawn)	0.6	·	-3.0	·	-3.5	·
C=CCN1CC(c2nc3ccccc3n2CCOc2ccccc2)CC1=O (stereo not drawn)	2.9	3.6	6.9	0.1	-0.7	58.1*
SMILES	MEX-5 binding	VIM-2 inh	GLD-1 RNA inh	IMP-1 inh	Bcl-xL primary	EBV gp42 inh
COc1ccc(NC2CCCN(C(=O)CCc3cccc(Cl)c3)C2)cc1 (stereo not drawn)	-0.1	4.0	-3.5	-0.3	4.2	·
NC(=O)c1ccc(Cl)c2ccccc12	-1.6	-0.9	1.5	14.9*	2.3	1.4
CCOc1ccc(/C=C2/Sc3ccc(C(=O)NCC4CCCO4)cc3N(C)C2=O)cc1OC (stereo not drawn)	-4.2	8.6*	1.4	0.0	7.7	·
CN1CCN(/N=C/c2c3ccccc3c(Cl)c3ccccc23)CC1	-0.7	3.5	77.1*	0.0	110.6*	20.7
COc1cc([N+](=O)[O-])cc(/C=C2/SC(=S)N(Cc3ccccc3)C2=O)c1O	-16.1	-4.6	0.1	-3.2	49.2*	·
C=CCSc1nc2ccccc2n2cnnc12	11.9	10.5*	8.8	-1.3	0.6	·
COCCCNC(=O)c1cc2c(=O)n(C)c3ccccc3c2n1C	-0.4	7.8*	0.5	-2.8	4.7	-5.2
Cn1c(=O)c2c(ncn2CC(=O)Nc2cc(S(=O)(=O)N3CCCCC3)ccc2Cl)n(C)c1=O	·	·	-2.3	·	·	·
Cc1ccc(-n2c(SCC(=O)N(C)C)nnc2-c2ccco2)cc1	0.4	0.0	-0.7	-0.9	0.7	·
COc1cc(NC(=O)c2cc3sccc3n2C)cc(OC)c1	3.8	0.8	1.6	6.4*	4.7	5.9
C=CCn1c(C(c2ccccc2)c2ccccc2)n[nH]c1=S	4.2	-5.6	3.2	-2.5	-16.8	-0.8
COCCNC(=S)N(CCc1c(C)[nH]c2ccccc12)Cc1cccnc1	1.1	-0.1	3.1	-1.6	1.6	·
Cc1ccc(/C=C2\SC(=S)N(CCCC(=O)Nc3ccccn3)C2=O)cc1	-1.2	-0.5	-9.6	-0.2	3.9	-6.3
CCC(C)(CCNC(=O)Cc1ccccc1)c1ccccc1OC (stereo not drawn)	-1.1	-0.8	-8.9	-0.9	5.2	·
CSc1nc(N(C)CCO)c2sc3nc(-c4ccco4)c4c(c3c2n1)CCC4	-2.9	1.4	2.1	10.8*	17.4	87.0*
C=CCn1c(=O)[nH]c2nc3cc(N=CN(C)C)c(C)cc3nc2c1=O	-50.5*	5.1	181.2*	2.0	+	118.0*
CN1CCN(c2ccccc2NC(=O)c2ccc3c(c2)OCCO3)CC1	-0.1	-1.8	-5.8	-2.8	-2.2	·
C=CCN=c1scc(-c2ccco2)n1/N=C/c1ccc(O)c(O)c1O	-28.3*	-3.6	1.4	-0.7	13.9	-4.3
O=C(COc1cc2oc(=O)cc(-c3ccccc3)c2cc1Cl)NC(Cc1c[nH]c2ccc(O)cc12)C(=O)O (stereo not drawn)	-2.2	-3.5	-6.0	-2.6	4.7	·
COC(=O)C1=C(C)N=C2SC(C#N)=C(N)N2C1c1ccc(OC)cc1 (stereo not drawn)	2.5	0.0	6.5	-2.8	6.2	-14.8
O=C(NCc1ccccc1Br)c1cccc2c1C(=O)c1ccc(N3CCC(Cc4ccccc4)CC3)cc1S2(=O)=O	·	·	157.0*	·	·	·
COc1ccccc1N1CCN(C(=O)C(=O)c2c[nH]c3ccccc23)CC1	0.1	-2.2	1.2	-1.3	5.3	·
N#C/C(=C(/O)c1ccco1)c1nc2ccccc2s1	-2.8	-2.9	-5.1	-2.6	4.9	0.3
CN=c1scc(C)n1/N=C/c1ccc(O)c(O)c1O	-32.1*	0.1	18.1	-0.1	21.6	-12.2
CCCOc1ccc(/C=N/NC(=O)c2ccc3c(c2)OCO3)c(OCCC)c1	4.3	-1.0	-6.3	-1.9	1.8	·
O=C(CCCN1C(=O)/C(=C\c2cccs2)SC1=S)Nc1ccc(C(=O)O)cc1	-1.6	-0.4	1.7	-1.0	1.2	-20.9
